Results taken from ChEMBL document CHEMBL4431325, “Design and Synthesis of Orally Bioavailable 4-Methyl Heteroaryldihydropyrimidine Based Hepatitis B Virus (HBV) Capsid Inhibitors” (J Med Chem, 2016).

Columns and labels:
[1] = Intrinsic clearance in mouse liver microsomes at 1 uM preincubated for 10 mins followed by NADPH addition measured up to 30 mins by LC-MS/MS analysis; format: ADME, Microsome; conditions: read-out: CLH
[2] = Intrinsic clearance in human liver microsomes at 1 uM preincubated for 10 mins followed by NADPH addition measured up to 30 mins by LC-MS/MS analysis; format: ADME, Microsome; conditions: read-out: CLH
[3] = Oral bioavailability in CD-1 mouse plasma administered as single dose by LC-MS/MS analysis; format: ADME, organism-based
Outline: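 CD-1 mice (18-25 g) were used, with three mice per time point. The i.v. dose (5 mg/kg) was given in 6% Solutol/ethanol (1:1) plus 94% saline, and the oral dose (50 mg/kg) in 1% RC591. Blood was sampled at nine (i.v.) or eight (p.o.) time points into heparin. Plasma was analysed by LC-MS/MS, and parameters including F were derived noncompartmentally.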

[4] = Half life in CD-1 mouse plasma at 50 mg/kg, po administered as single dose by LC-MS/MS analysis; format: ADME, organism-based
[5] = Volume of distribution at steady state in CD-1 mouse plasma at 5 mg/kg, iv administered as single dose by LC-MS/MS analysis; format: ADME, organism-based; conditions: read-out: Vdss
[6] = Cmax in CD-1 mouse liver at 50 mg/kg, po administered as single dose by LC-MS/MS analysis; format: ADME, organism-based; parameters: dose 50 mg/kg, route oral
[7] = AUC (0 to t) in CD-1 mouse liver at 50 mg/kg, po administered as single dose by LC-MS/MS analysis; format: ADME, organism-based; conditions: in vivo
[8] = AUC (0 to t) in CD-1 mouse plasma at 5 mg/kg, iv administered as single dose by LC-MS/MS analysis; format: ADME, organism-based; conditions: in vivo
[9] = Drug uptake in CD-1 mouse heart at 5 mg/kg, iv or 50 mg/kg, po administered as single dose by LC-MS/MS analysis; format: ADME, organism-based; conditions: in vivo
[10] = Cmax in CD-1 mouse plasma at 5 mg/kg, iv administered as single dose by LC-MS/MS analysis; format: ADME, organism-based; parameters: dose 5 mg/kg, route intravenous
[11] = Clearance in CD-1 mouse plasma at 5 mg/kg, iv administered as single dose by LC-MS/MS analysis; format: ADME, organism-based
[12] = Cmax in CD-1 mouse plasma at 50 mg/kg, po administered as single dose by LC-MS/MS analysis; format: ADME, organism-based; parameters: dose 50 mg/kg, route oral
[13] = Half life in CD-1 mouse plasma at 5 mg/kg, iv administered as single dose by LC-MS/MS analysis; format: ADME, organism-based
[14] = AUC (0 to t) in CD-1 mouse plasma at 50 mg/kg, po administered as single dose by LC-MS/MS analysis; format: ADME, organism-based; conditions: in vivo
[15] = Drug uptake in CD-1 mouse lung at 5 mg/kg, iv or 50 mg/kg, po administered as single dose by LC-MS/MS analysis; format: ADME, organism-based; conditions: in vivo
[16] = Drug uptake in CD-1 mouse brain at 5 mg/kg, iv or 50 mg/kg, po administered as single dose by LC-MS/MS analysis; format: ADME, organism-based; conditions: in vivo
[17] = Oral bioavailability in CD-1 mouse plasma at 50 mg/kg administered as single dose by LC-MS/MS analysis; format: ADME, organism-based
in vivo = conditions: CD-1, mouse, other tissue, po, 50 mg/kg
[18] = Drug metabolism in mouse liver microsomes assessed as aromatization of dihydropyrimidine core at 1 uM preincubated for 10 mins followed by NADPH addition measured up to 30 mins by LC-MS/MS analysis; format: ADME, Microsome; conditions: 0.5 h
[19] = Drug metabolism in human liver microsomes assessed as aromatization of dihydropyrimidine core at 1 uM preincubated for 10 mins followed by NADPH addition measured up to 30 mins by LC-MS/MS analysis; format: ADME, Microsome; conditions: 0.5 h
[20] = Stability in CD-1 mouse liver by LC-MS/MS analysis; format: ADME, tissue-based

| Compound | CLint scaled at 1 µM [1] [mL/min/kg] | further results |
| --- | --- | --- |
| COC(=O)C1=C(CN2CC(F)(F)C[C@H]2C(=O)OC)NC(c2nccs2)=N[C@@]1(C)c1ccc(F)cc1 | 90 | CLint scaled at 1 µM [2]: 23 mL/min/kg |
| CC1(c2ccc(F)cc2)N=C(c2nccs2)NC(CN2CCOCC2)=C1C(N)=O (stereo unspecified) | 59 |  |
| COC(=O)C1=C(CN2CCCCC2)NC(c2nccs2)=NC1(C)c1ccc(F)cc1 (stereo unspecified) | 88 |  |
| COC(=O)C1=C(CN2CCCC(F)(F)C2)NC(c2nccs2)=NC1(C)c1ccc(F)cc1 (stereo unspecified) | 89 |  |
| COC(=O)C1=C(CN2CCOCC2)NC(c2nccs2)=N[C@@]1(C)c1ccc(F)c(F)c1 | 89 |  |
| COC(=O)C1=C(COC(C(=O)O)C(F)(F)F)NC(c2nccs2)=NC1(C)c1ccc(F)cc1 (stereo unspecified) | 24 |  |
| COC(=O)C1=C(C)NC(c2nccs2)=NC1(C)c1ccc(C#N)cc1 (stereo unspecified) | 75 |  |
| COC(=O)C1=C(C)NC(c2nccs2)=NC1(C)c1ccc(Cl)cc1 (stereo unspecified) | 85 |  |
| CNC(=O)C1=C(CN2CCOCC2)NC(c2nccs2)=NC1(C)c1ccc(F)cc1 (stereo unspecified) | 77 |  |
| COC(=O)C1=C(CN2CCOCC2)NC(c2nccs2)=N[C@@]1(C)c1ccc(F)cc1 | 81 | bioavailability [3]: 1.5% |
| COC(=O)C1=C(CN2CCC[C@@H]2C(=O)O)NC(c2nccs2)=N[C@@]1(C)c1ccc(F)cc1 | 60 |  |
| COC(=O)C1=C(C)NC(c2nccs2)=NC1(C)c1ccc(F)c(F)c1 (stereo unspecified) | 83 |  |
| CC1(c2ccc(F)cc2)N=C(c2nccs2)NC(CN2CCOCC2)=C1c1ncco1 (stereo unspecified) | 89 |  |
| COC(=O)C1=C(CN2CCOCC2(C)C)NC(c2nccs2)=NC1(C)c1ccc(F)cc1 (stereo unspecified) | 88 |  |
| CC1(c2ccc(F)cc2)N=C(c2nccs2)NC(CN2CCOCC2)=C1C(=O)O (stereo unspecified) | 6 |  |
| COC(=O)C1=C(CN2CCNCC2)NC(c2nccs2)=NC1(C)c1ccc(F)cc1 (stereo unspecified) | 39 |  |
| COC(=O)C1=C(CN2CC(F)(F)C[C@H]2C(=O)O)NC(c2nccs2)=N[C@@]1(C)c1ccc(F)cc1 | 84 | half-life [4]: 48 min; Vd [5]: 0.22 L/kg; CLint scaled at 1 µM [2]: 12 mL/min/kg; Cmax [6]: 41200 ng/mL; AUCt [7]: 107000 µg/L/h; AUCt [8]: 1500 µg/L/h; Drug uptake [9]: Not Active; Cmax [10]: 12400 ng/mL; clearance [11]: 55.3 mL/min/kg; Cmax [12]: 2470 ng/mL; half-life [13]: 10.8 min; AUCt [14]: 5420 µg/L/h; Drug uptake [15]: Not Active; Drug uptake [16]: Not Active; bioavailability [17]: 36%; Kp (in vivo): 20 |
| COC(=O)C1=C(CN2CCNC(=O)C2)NC(c2nccs2)=NC1(C)c1ccc(F)cc1 (stereo unspecified) | 81 |  |
| COC(=O)C1=C(CN2CCC(F)(F)C2)NC(c2nccs2)=NC1(C)c1ccc(F)cc1 (stereo unspecified) | 89 |  |
| COC(=O)C1=C(CN2CCC(O)C2)NC(c2nccs2)=NC1(C)c1ccc(F)cc1 (stereo unspecified) | 83 |  |
| COC(=O)C1=C(CN(C)C2(C(=O)O)CC2)NC(c2nccs2)=NC1(C)c1ccc(F)cc1 (stereo unspecified) | 42 |  |
| COC(=O)C1=C(CN2CCC[C@H]2C(=O)O)NC(c2nccs2)=N[C@@]1(C)c1ccc(F)cc1 | 14 | CLint scaled at 1 µM [2]: 2.3 mL/min/kg |
| COC(=O)C1=C(Cn2ccnc2)NC(c2nccs2)=NC1(C)c1ccc(F)cc1 (stereo unspecified) | 69 |  |
| COC(=O)C1=C(CN2CCOCC2=O)NC(c2nccs2)=NC1(C)c1ccc(F)cc1 (stereo unspecified) | 80 |  |
| COC(=O)C1=C(CN2CCC(C(F)(F)F)C2)NC(c2nccs2)=NC1(C)c1ccc(F)cc1 (stereo unspecified) | 88 |  |
| COC(=O)C1=C(CN2CC3CC2CO3)NC(c2nccs2)=NC1(C)c1ccc(F)cc1 (stereo unspecified) | 84 |  |
| COC(=O)C1=C(C)NC(c2ncc(F)cc2F)=N[C@H]1c1ccc(F)cc1Cl |  | Drug metabolism [18]: Metabolite_Detected; Drug metabolism [19]: Metabolite_Detected; Stability [20]: Unstable |

Second part, led by results:

| CLint scaled at 1 µM [1] [mL/min/kg] | Compound | further results |
| --- | --- | --- |
| 88 | CC(C)OC(=O)C1=C(CN2CCOCC2)NC(c2nccs2)=NC1(C)c1ccc(F)cc1 (stereo unspecified) |  |
| 79 | CC1(c2ccc(F)cc2)N=C(c2nccs2)NC(CN2CCOCC2)=C1C#N (stereo unspecified) |  |
| 81 | COC(=O)C1=C(CN2CCC(O)CC2)NC(c2nccs2)=NC1(C)c1ccc(F)cc1 (stereo unspecified) |  |
| 57 | COC(=O)C1=C(C)NC(c2nccs2)=NC1(C)c1ccc(S(C)(=O)=O)cc1 (stereo unspecified) |  |
| 80 | COC(=O)C1=C(CN2CCOC[C@H]2C(=O)O)NC(c2nccs2)=N[C@@]1(C)c1ccc(F)cc1 | CLint scaled at 1 µM [2]: 4.1 mL/min/kg |
| 79 | COC(=O)C1=C(CN2CCCS2(=O)=O)NC(c2nccs2)=NC1(C)c1ccc(F)cc1 (stereo unspecified) |  |
| 81 | COC(=O)C1=C(COCC(F)(F)F)NC(c2nccs2)=NC1(C)c1ccc(F)cc1 (stereo unspecified) |  |
| 88 | COC(=O)C1=C(CN2CC(OC)C2)NC(c2nccs2)=NC1(C)c1ccc(F)cc1 (stereo unspecified) |  |
| 66 | COC(=O)C1=C(CN2CCS(=O)(=O)CC2)NC(c2nccs2)=NC1(C)c1ccc(F)cc1 (stereo unspecified) |  |
| 88 | COC(=O)C1=C(CN2CCC(F)(F)CC2)NC(c2nccs2)=NC1(C)c1ccc(F)cc1 (stereo unspecified) |  |
| 61 | COC(=O)C1=C(CN2CCOC[C@@H]2C(=O)O)NC(c2nccs2)=N[C@@]1(C)c1ccc(F)cc1 |  |
| 79 | COC(=O)C1=C(COC2CCOC2)NC(c2nccs2)=NC1(C)c1ccc(F)cc1 (stereo unspecified) |  |
